What was measured:
[1] = target: 5-hydroxytryptamine receptor 2A (Rattus norvegicus) (UniProt P14842); assay: Displacement of [3H]ketanserin from 5HT2A receptor in rat cortex membrane at 10^-6 M by radioligand binding assay; format: cell membranes
In short: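 Single-point screen at 1 µM, reported as % inhibition of [3H]-ketanserin (88.0 Ci/mmol) binding. Non-specific binding was defined with 1 µM methysergide. Compounds inhibiting at least 85% went on to full competition.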

[2] = target: T1, 5-hydroxytryptamine receptor 1A (Rattus norvegicus) (UniProt P19327); assay: Displacement of [3H]8-OH-DPAT from 5HT1A receptor in rat hippocampal membrane at 10^-6 M by radioligand binding assay; format: cell membranes; settings: Hippocampus
T1 sequence (whole entry): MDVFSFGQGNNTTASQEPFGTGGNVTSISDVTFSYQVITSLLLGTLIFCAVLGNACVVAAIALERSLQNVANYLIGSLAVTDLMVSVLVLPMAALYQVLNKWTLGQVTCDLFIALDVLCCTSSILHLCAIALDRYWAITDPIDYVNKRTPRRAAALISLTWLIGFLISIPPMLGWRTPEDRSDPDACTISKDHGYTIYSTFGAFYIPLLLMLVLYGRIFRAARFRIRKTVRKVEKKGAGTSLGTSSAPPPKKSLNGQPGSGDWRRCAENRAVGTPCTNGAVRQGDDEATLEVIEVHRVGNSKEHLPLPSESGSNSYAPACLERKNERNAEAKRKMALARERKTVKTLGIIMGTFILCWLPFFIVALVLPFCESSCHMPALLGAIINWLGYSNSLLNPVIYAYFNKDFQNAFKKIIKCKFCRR
In short: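 Single-point screen at 1 µM on rat hippocampal membranes, reported as % inhibition of [3H]-8-OH-DPAT (170 Ci/mmol) binding. Non-specific binding was defined with 10 µM 5-HT. Compounds inhibiting at least 85% went on to full competition.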

[3] = target: 5-hydroxytryptamine receptor 7 (Homo sapiens, UniProt P34969); assay: Displacement of [3H]-5-CT from human 5-HT7b receptor expressed in HEK293 cells by radioligand binding assay; format: cell-based
5-hydroxytryptamine receptor 7, sequence (P34969 whole entry): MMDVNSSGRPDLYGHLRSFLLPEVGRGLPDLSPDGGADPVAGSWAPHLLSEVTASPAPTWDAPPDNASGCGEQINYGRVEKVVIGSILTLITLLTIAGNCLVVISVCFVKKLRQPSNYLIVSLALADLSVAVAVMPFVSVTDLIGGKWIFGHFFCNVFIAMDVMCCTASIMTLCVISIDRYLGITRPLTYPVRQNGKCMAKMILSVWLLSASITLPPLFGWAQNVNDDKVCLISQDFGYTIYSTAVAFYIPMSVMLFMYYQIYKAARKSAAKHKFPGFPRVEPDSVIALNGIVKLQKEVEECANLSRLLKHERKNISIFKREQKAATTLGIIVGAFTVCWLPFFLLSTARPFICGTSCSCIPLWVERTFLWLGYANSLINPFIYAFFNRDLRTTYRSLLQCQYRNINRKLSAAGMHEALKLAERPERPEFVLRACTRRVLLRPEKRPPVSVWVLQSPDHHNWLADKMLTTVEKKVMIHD
In short: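 Membranes from HEK-293 cells stably expressing human 5-HT7b receptor, with [3H]-5-CT (93.0 Ci/mmol) as radioligand. Full competition used 7–9 concentrations of test compound, each run in triplicate. Ki was derived from the inhibition.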

[4] = target: T2, 5-hydroxytryptamine receptor 1A (Rattus norvegicus, UniProt P19327); assay: Displacement of [3H]8-OH-DPAT from 5HT1A receptor in rat hippocampal membrane by radioligand binding assay; format: cell membranes, Hippocampus
T2 sequence (P19327 whole entry): T1 sequence (whole entry)
In short: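 Rat hippocampal membranes were incubated with [3H]-8-OH-DPAT (170 Ci/mmol), with 10 µM 5-HT for non-specific binding. Competition used 7–9 test concentrations, each in triplicate, to give Ki. Values are means of three experiments run in triplicate.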

5-hydroxytryptamine receptor 2A (Rattus norvegicus), sequence (P14842 whole entry): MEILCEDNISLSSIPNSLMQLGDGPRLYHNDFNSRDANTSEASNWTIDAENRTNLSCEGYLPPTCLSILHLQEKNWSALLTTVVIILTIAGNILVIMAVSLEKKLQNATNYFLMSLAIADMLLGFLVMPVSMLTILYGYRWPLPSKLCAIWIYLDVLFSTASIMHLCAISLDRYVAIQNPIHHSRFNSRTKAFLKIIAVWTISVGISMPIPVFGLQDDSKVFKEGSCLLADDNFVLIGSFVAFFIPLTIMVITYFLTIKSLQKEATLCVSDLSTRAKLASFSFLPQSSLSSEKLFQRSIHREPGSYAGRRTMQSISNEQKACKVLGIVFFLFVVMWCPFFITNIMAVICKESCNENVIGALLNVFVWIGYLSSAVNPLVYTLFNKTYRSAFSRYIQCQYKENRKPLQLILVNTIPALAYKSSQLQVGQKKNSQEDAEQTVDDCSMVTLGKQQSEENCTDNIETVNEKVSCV

SMILES	inhibition [1]	inhibition [2]	Ki [3]	Ki [4]
COc1ccccc1N1CCN(CCn2cnc3c(cnc4cc(C)ccc43)c2=O)CC1	19%	96%		14 nM
O=c1c2cnc3ccccc3c2ncn1CCCCN1CCN(c2ccccc2Cl)CC1	72%	92%	153 nM	17 nM
COc1ccccc1N1CCN(CCn2cnc3c(cnc4ccc(C)cc43)c2=O)CC1	11%	88%		82 nM
O=c1c2cnc3ccccc3c2ncn1CCCCN1CCN(c2cccc(Cl)c2)CC1	84%	96%	184 nM	34 nM
Cc1ccc2c(c1)ncc1c(=O)n(CCCN3CCN(c4ccccc4)CC3)cnc12	44%	86%		125 nM
O=c1c2cnc3ccccc3c2ncn1CCN1CCN(c2ccc(F)cc2)CC1	14%	40%		
Cc1ccc2c(c1)ncc1c(=O)n(CCCN3CCN(c4ccc(F)cc4)CC3)cnc12	45%	68%		
Cc1ccc2ncc3c(=O)n(CCCN4CCN(c5ccc(F)cc5)CC4)cnc3c2c1	39%	67%		
O=c1c2cnc3ccccc3c2ncn1CCCCN1CCN(c2ccccc2)CC1	76%	93%	612 nM	28 nM
Cc1ccccc1N1CCN(CCCn2cnc3c(cnc4ccccc43)c2=O)CC1	32%	81%		
O=c1c2cnc3ccccc3c2ncn1CCN1CCN(c2ccccc2Cl)CC1	17%	90%		78 nM
O=c1c2cnc3ccccc3c2ncn1CCN1CCN(c2ccccc2F)CC1	25%	47%		
COc1ccc(N2CCN(CCn3cnc4c(cnc5cc(C)ccc54)c3=O)CC2)cc1	9%	9%		
O=c1c2cnc3ccccc3c2ncn1CCCCN1CCN(c2cccc(C(F)(F)F)c2)CC1	61%	89%	418 nM	127 nM
Cc1ccccc1N1CCN(CCn2cnc3c(cnc4ccccc43)c2=O)CC1	34%	84%		514 nM
Cc1ccc2ncc3c(=O)n(CCCN4CCN(c5cccc(Cl)c5)CC4)cnc3c2c1	44%	77%		
COc1cccc(N2CCN(CCCCn3cnc4c(cnc5ccccc54)c3=O)CC2)c1	76%	90%	484 nM	31 nM
Cc1ccc2c(c1)ncc1c(=O)n(CCCN3CCN(c4cccc(Cl)c4)CC3)cnc12	40%	73%		
O=c1c2cnc3ccccc3c2ncn1CCCN1CCN(c2ccc(Cl)cc2)CC1	67%	42%		
O=c1c2cnc3ccccc3c2ncn1CCCN1CCN(c2cccc(Cl)c2)CC1	63%	91%		80 nM
COc1ccccc1N1CCN(CCCn2cnc3c(cnc4cc(C)ccc43)c2=O)CC1	18%	92%		31 nM
COc1ccccc1N1CCN(CCCn2cnc3c(cnc4ccccc43)c2=O)CC1	8%	97%		20 nM
Cc1ccc2ncc3c(=O)n(CCCCN4CCN(c5cccc(Cl)c5)CC4)cnc3c2c1	57%	91%		67 nM

Further lines, results first:

inhibition [1]	inhibition [2]	Ki [3]	Ki [4]	SMILES
57%	60%			Cc1ccc2c(c1)ncc1c(=O)n(CCCCN3CCN(c4ccc(F)cc4)CC3)cnc12
79%	54%	328 nM		O=c1c2cnc3ccccc3c2ncn1CCCCN1CCN(c2ccc(Cl)cc2)CC1
8%	82%			Cc1ccc2ncc3c(=O)n(CCN4CCN(c5cccc(C(F)(F)F)c5)CC4)cnc3c2c1
34%	94%		97 nM	Cc1ccc2ncc3c(=O)n(CCCCN4CCN(c5ccccc5F)CC4)cnc3c2c1
66%	95%		47 nM	O=c1c2cnc3ccccc3c2ncn1CCCN1CCN(c2ccccc2)CC1
4%	5%			COc1ccc(N2CCN(CCn3cnc4c(cnc5ccc(C)cc54)c3=O)CC2)cc1
45%	90%		83 nM	Cc1ccc2c(c1)ncc1c(=O)n(CCCCN3CCN(c4ccccc4F)CC3)cnc12
82%	96%	296 nM	52 nM	Cc1ccccc1N1CCN(CCCCn2cnc3c(cnc4ccccc43)c2=O)CC1
36%	93%		42 nM	COc1ccccc1N1CCN(CCn2cnc3c(cnc4ccccc43)c2=O)CC1
4%	11%			O=c1c2cnc3ccccc3c2ncn1CCN1CCN(c2ccc(Cl)cc2)CC1
5%	93%		26 nM	COc1ccccc1N1CCN(CCCn2cnc3c(cnc4ccc(C)cc43)c2=O)CC1
8%	88%		241 nM	Cc1ccc2c(c1)ncc1c(=O)n(CCN3CCN(c4cccc(C(F)(F)F)c4)CC3)cnc12
11%	82%			COc1cccc(N2CCN(CCn3cnc4c(cnc5ccccc54)c3=O)CC2)c1
23%	0%			COc1ccc(N2CCN(CCCn3cnc4c(cnc5ccccc54)c3=O)CC2)cc1
48%	99%		8 nM	COc1ccccc1N1CCN(CCCCn2cnc3c(cnc4ccc(C)cc43)c2=O)CC1
82%	75%	404 nM		O=c1c2cnc3ccccc3c2ncn1CCCCN1CCN(c2ccc(F)cc2)CC1
29%	10%			O=c1c2cnc3ccccc3c2ncn1CCN1CCN(c2ccc(-c3ncccn3)cc2)CC1

inhibition [1]	inhibition [2]	Ki [3]	Ki [4]	SMILES
43%	99%		20 nM	COc1ccccc1N1CCN(CCCCn2cnc3c(cnc4cc(C)ccc43)c2=O)CC1
64%	97%	276 nM	6 nM	COc1ccccc1N1CCN(CCCCn2cnc3c(cnc4ccccc43)c2=O)CC1
56%	72%			Cc1ccc2ncc3c(=O)n(CCCCN4CCN(c5ccc(F)cc5)CC4)cnc3c2c1
44%	85%		243 nM	O=c1c2cnc3ccccc3c2ncn1CCCN1CCN(c2cccc(C(F)(F)F)c2)CC1
41%	87%		93 nM	O=c1c2cnc3ccccc3c2ncn1CCCN1CCN(c2ccccc2Cl)CC1
26%	66%			O=c1c2cnc3ccccc3c2ncn1CCN1CCN(c2ccccc2)CC1
28%	6%			COc1ccc(N2CCN(CCn3cnc4c(cnc5ccccc54)c3=O)CC2)cc1
26%	89%		120 nM	COc1cccc(N2CCN(CCCn3cnc4c(cnc5ccccc54)c3=O)CC2)c1
73%	85%		129 nM	O=c1c2cnc3ccccc3c2ncn1CCCN1CCN(c2ccc(F)cc2)CC1
62%	85%		172 nM	Cc1ccc2c(c1)ncc1c(=O)n(CCCCN3CCN(c4cccc(Cl)c4)CC3)cnc12
79%	96%	739 nM	63 nM	O=c1c2cnc3ccccc3c2ncn1CCCCN1CCN(c2ccccc2F)CC1
28%	86%		128 nM	Cc1ccc2ncc3c(=O)n(CCCN4CCN(c5ccccc5)CC4)cnc3c2c1
48%	11%	> 10000 nM		COc1ccc(N2CCN(CCCCn3cnc4c(cnc5ccccc54)c3=O)CC2)cc1
27%	92%		55 nM	O=c1c2cnc3ccccc3c2ncn1CCCN1CCN(c2ccccc2F)CC1
22%	93%		55 nM	O=c1c2cnc3ccccc3c2ncn1CCN1CCN(c2cccc(Cl)c2)CC1
36%	89%		160 nM	O=c1c2cnc3ccccc3c2ncn1CCN1CCN(c2cccc(C(F)(F)F)c2)CC1

Source: ChEMBL document CHEMBL1811770, “Synthesis and structural investigation of some pyrimido[5,4-c]quinolin-4(3H)-one derivatives with a long-chain arylpiperazine moiety as potent 5-HT(1A/2A) and 5-HT(7) receptor ligands” (Eur J Med Chem, 2011)
